S100A4 MyoIIA: blocks human S100A4 binding to myosin IIA peptide | AID 652163 | 360,000 compounds, 0.14% hits | S100A4/TAMRA-MyoIIA peptide fluorescence polarization | inhibition, % at 10.7 µM | P26447;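 active means mean inhibition of at least 70% across replicates, with every replicate also reaching that level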
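Test system – S100A4 monomer (human) · Compound – single-point compound testing · Schedule – 5 min incubation before reading · Probe or stimulus – TAMRA-labelled myosin IIA heavy-chain peptide probe, 5 nM · Benchmarks – neutral control DMSO, positive control TFP · Medium – Calcium-containing HEPES buffer, pH 7.2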
PKA-R1A activ: activators of PKA-R1A complex; AID 504707; PKA-R1A dissociation, Cy5-IP20 fluorescence polarization; scaled: DMSO 0%, 113 µM cGMP 100%; activation, % at 11.4 µM; P00514+P68181; 340,000 compounds, 0.083% hits;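 active means percent activation above the mean of all tested compounds plus 3 SD, cut at about 19% in these data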;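 further: higher means more PKAc released from R1A so a rise in polarization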
PKA-R2B activ: activates the human PKA-R2B holoenzyme complex | P22694+P31323 | PKA-R2B holoenzyme dissociation, Cy5-IP20 fluorescence polarization; R2B truncated from residue 108, S112A mutant; 0% DMSO only, 100% 113 µM cGMP | activation, % at 11.4 µM | 340,000 compounds, 0.079% hits | AID 504700;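 active means activation above a cutoff set at the mean over all compounds plus 3 SD, cut at about 18% in these data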;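 further: higher means more holoenzyme dissociation and a rise in polarization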
Target sequence (P31323 whole entry, looked up, other chains not shown, the tested form may be a part): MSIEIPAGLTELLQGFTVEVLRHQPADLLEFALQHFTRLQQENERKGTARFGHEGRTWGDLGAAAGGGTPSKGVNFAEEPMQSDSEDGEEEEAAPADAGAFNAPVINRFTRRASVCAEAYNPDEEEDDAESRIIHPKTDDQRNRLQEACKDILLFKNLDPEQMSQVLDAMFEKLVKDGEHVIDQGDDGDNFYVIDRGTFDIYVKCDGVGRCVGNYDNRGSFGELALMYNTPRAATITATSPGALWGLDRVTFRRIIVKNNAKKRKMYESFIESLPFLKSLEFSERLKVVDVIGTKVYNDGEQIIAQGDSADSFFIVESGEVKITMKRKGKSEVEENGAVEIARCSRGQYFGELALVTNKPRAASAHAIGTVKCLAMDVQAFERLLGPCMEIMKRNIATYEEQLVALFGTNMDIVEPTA
CRFR2-BP antag: CRF-BP/CRF-R2 complex antagonism; inhibition, % at 11.8 µM; HEK293 CRF-R2/CRF-BP, CRF-induced calcium fluorescence; 350,000 compounds, 0.59% hits;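 active means inhibition of the ligand-induced calcium signal above about 50% at the single tested concentration, limit read from the data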
SIRT5 block: blocks human SIRT5 desuccinylation of peptide; Purified SirT5, succinyl-peptide AMC, trypsin-coupled fluorescence; inhibition, % at 15 µM; 330,000 compounds, 1.1% hits; in the data active means inhibition above about 15%
An asterisk follows results filed as active; · = no result shown; ! = a repeat was not active. Only some compounds are listed: those with a hit (about 1.5% of all), similar ones and a draw of the others.

SMILES	S100A4 MyoIIA	PKA-R1A activ	PKA-R2B activ	CRFR2-BP antag	SIRT5 block
Cc1ccc(N(C)c2nc(N)nc(N)c2N=O)cc1	191*	·	·	·	0
CC1CCCN(CCCNC(=O)CN2C(=O)CSc3ccc(S(=O)(=O)N4CCOCC4)cc32)C1 (stereo not drawn)	1	-4	0	89*	-3
O=S(=O)(NCc1ccccc1)c1ccccc1NCCc1ccccc1	-5	-3	-5	110*	-3
C[C@@H]1CN([C@H](C)CO)C(=O)c2cc(NS(=O)(=O)c3ccc(Cl)cc3)ccc2O[C@@H](C)CCCCO[C@@H]1CN(C)Cc1ccc(C(F)(F)F)cc1	6	·	·	·	17*
C[C@@H]1CN([C@@H](C)CO)C(=O)c2cc(NC(=O)Nc3ccccc3)ccc2O[C@@H](C)CCCCO[C@H]1CN(C)C(=O)c1ccccc1	-5	·	·	·	11
O=C(Nc1ccc2c(c1)OCO2)N1C[C@@H]2N[C@H](C1)C2c1ccc(C=Cc2ccccc2)cc1 (stereo partly drawn)	15	·	·	·	17*!
Cc1noc(C)c1NC(=O)N(C)C[C@@H]1Oc2ccc(NS(=O)(=O)c3ccc(Cl)cc3)cc2CC(=O)N([C@@H](C)CO)C[C@H]1C	17	·	·	·	-7
COc1cccc(C(=O)NC(=S)Nc2ccccc2N2CCCC2)c1	-8	0	1	-17	-2
O=C(CCCCn1c(=O)c2ccccc2n(Cc2ccc(F)cc2Cl)c1=O)NCc1ccco1	·	-2	-3	75*	·
COC(=O)C[C@H]1CC[C@H]2[C@@H](COC[C@H](O)CN2S(=O)(=O)c2ccccc2C)O1	8	·	·	·	·
C=CCOc1ccc(C2C(C(=O)c3ccco3)=C(O)C(=O)N2c2nnc(C)s2)cc1 (stereo not drawn)	1	5	5	83*	2
COc1ccc(C[C@@H]2CN3C(=NC[C@@H]3Cc3ccc(O)cc3)N2C[C@H](C)NC(=O)CCC2CCCCC2)cc1	·	-4	8	-15	·
COc1ccc2c3c(n(C)c2c1)[C@H](CO)N(C(=O)CC1CC1)CC31CCN(C(=O)NC(C)C)CC1	8	·	·	·	-10
COc1ccc2c3c([nH]c2c1)[C@H](CO)N(C(=O)C1CCC1)CC31CCN(C(=O)NC(C)C)CC1	-47	·	·	·	-3
NCCCCCNC(=O)[C@@H]1C[C@@H]2C(=O)NCC(=O)N2[C@@H]1c1cccc(OCCO)c1	-10	·	·	·	1
CC(C)N(C(=O)COC(=O)c1cncc(Br)c1)C(C)C	-6	-3	-9	104*	2
COc1ccc(S(=O)(=O)N(C)C[C@H]2OCCCC[C@@H](C)Oc3ccc(NC(=O)Nc4ccc(F)cc4)cc3C(=O)N([C@H](C)CO)C[C@H]2C)cc1	3	·	·	·	16*
COC1=C/C(=C/c2c(N)n3nc(CC(=O)N4CCCCC4)sc3nc2=O)C=CC1=O	·	-6	-3	-59	·
CCOC(=O)C1=CCN(S(=O)(=O)c2ccc(C)cc2)C1c1ccc(C)cc1 (stereo not drawn)	-4	·	·	·	-4
COc1ccccc1S(=O)(=O)N1CCn2cccc2C1C (stereo not drawn)	-4	2	-20	103*	3
O=C(C[C@@H]1CC[C@@H](NC(=O)NC2CCCC2)[C@H](CO)O1)NCc1ccc(F)cc1	120*	·	·	·	3
CCC(=O)Nc1ccc2c(c1)C(=O)N(C)C[C@@H](OC)[C@H](C)CN(CC1CCCCC1)[C@@H](C)CO2	-9	·	·	·	22*
COc1ccc(C#Cc2ccc3c(c2)O[C@H](CN(C)C(=O)Nc2cccc(OC)c2)[C@@H](C)CN([C@H](C)CO)S3(=O)=O)cc1	-5	·	·	·	17*
C[C@@H]1CN([C@H](C)CO)C(=O)c2cc(NS(=O)(=O)c3ccccc3)ccc2O[C@@H](C)CCCCO[C@H]1CN(C)C(=O)c1ccccc1	10	·	·	·	5
CCCN(C)C[C@H]1OCCCC[C@@H](C)Oc2ccc(NS(=O)(=O)c3cn(C)cn3)cc2C(=O)N([C@H](C)CO)C[C@@H]1C	-4	·	·	·	-3
CCOc1ccccc1NC(=S)N(CCC(C)C)C1CCN(C(C)=O)CC1	-5	-11	-14	-8	19*
C[C@H]1CN([C@@H](C)CO)C(=O)CCCn2cc(nn2)CO[C@H]1CN(C)Cc1ccccc1	-35	·	·	·	25*
O=C(Nc1ccc(O)cc1)c1ccc(NC(=O)c2cccs2)cc1	-8	-4	-4	11	-5

Assay outcomes (PubChem BioAssay)
